IC50 data for 29 compounds are collected here from ChEMBL document CHEMBL1141960, “Synthesis and evaluation of novel 8,6-fused bicyclic peptidomimetic compounds as interleukin-1beta converting enzyme inhibitors” (Bioorg Med Chem Lett, 2005).

For experiment [1], the target named is T1, Caspase-3 (Homo sapiens, UniProt P42574).
T1 sequence (P42574 whole entry): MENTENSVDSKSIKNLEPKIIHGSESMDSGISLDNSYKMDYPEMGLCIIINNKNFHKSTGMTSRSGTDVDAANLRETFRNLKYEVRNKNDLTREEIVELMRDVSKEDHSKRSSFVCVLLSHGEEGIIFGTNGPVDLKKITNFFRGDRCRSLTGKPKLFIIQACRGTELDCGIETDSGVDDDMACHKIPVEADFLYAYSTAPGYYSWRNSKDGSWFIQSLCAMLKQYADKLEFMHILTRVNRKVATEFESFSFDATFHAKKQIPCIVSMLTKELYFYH
In words: Inhibitory activity against Caspase 3.

Experiment [2] concerns THP-1. Description: Inhibitory activity in THP1 whole cell assay measuring IL1-beta production. Particulars: Homo sapiens. Type of experiment: functional, cell-based. In a few lines: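 Human monocytic THP-1 cells, 2 × 10^6/ml in RPMI 1640, preincubated 15 min with compound added from DMSO solutions (test range 1 nM to 10 μM) or without, then stimulated with LPS 1 μg/ml for 4 h total; cells spun down and IL-1β released into conditioned medium quantified by ELISA.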

Experiment [3] deals with T2, Caspase-1 (Homo sapiens, UniProt P29466).
T2 sequence (P29466 whole entry): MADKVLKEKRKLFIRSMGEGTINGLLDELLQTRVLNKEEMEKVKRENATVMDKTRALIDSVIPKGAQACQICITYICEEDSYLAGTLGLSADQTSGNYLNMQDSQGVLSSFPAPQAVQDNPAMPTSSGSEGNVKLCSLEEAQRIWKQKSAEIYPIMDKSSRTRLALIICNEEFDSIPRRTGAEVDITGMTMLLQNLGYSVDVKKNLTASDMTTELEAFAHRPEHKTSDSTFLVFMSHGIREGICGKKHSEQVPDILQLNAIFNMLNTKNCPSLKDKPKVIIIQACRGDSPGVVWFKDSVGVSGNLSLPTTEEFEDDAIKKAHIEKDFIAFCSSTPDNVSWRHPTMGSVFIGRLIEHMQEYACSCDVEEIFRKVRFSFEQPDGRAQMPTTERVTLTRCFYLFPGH
Description: Inhibitory activity against Caspase 1.

Experiment [4] addresses Caspase-8 (Homo sapiens, UniProt Q14790). Description: Inhibitory activity against Caspase 8.

Sequence of Caspase-8 (Q14790 217-374 limits assumed): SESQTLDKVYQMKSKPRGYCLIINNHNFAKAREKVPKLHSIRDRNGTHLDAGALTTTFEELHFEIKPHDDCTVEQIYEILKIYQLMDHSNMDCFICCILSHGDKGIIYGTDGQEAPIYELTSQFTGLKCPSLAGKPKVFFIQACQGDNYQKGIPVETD
Sequence of Caspase-8 (Q14790 385-479 limits assumed): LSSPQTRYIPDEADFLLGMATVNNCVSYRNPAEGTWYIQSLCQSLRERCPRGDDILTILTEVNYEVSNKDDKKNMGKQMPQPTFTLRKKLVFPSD

As to `O=C1C[C@H](NC(=O)[C@@H]2COC[C@@H]3C/C=C\C[C@H](NC(=O)c4cccc(C(F)(F)F)c4)C(=O)N32)C(O)O1` (stereo partly specified), the IC50 (usually the point on the concentration scale where inhibition reaches its midpoint) in experiment [1] was > 10000 nM; in experiment [2], 132 nM; in experiment [3], 9 nM; in experiment [4] it was 4190 nM.
The like results for `O=C1C[C@H](NC(=O)[C@@H]2CNC[C@@H]3CCCC[C@H](NC(=O)c4ccc5ccccc5c4)C(=O)N32)C(O)O1` (stereo partly specified) were, in that order, > 10000 nM, 75 nM, 1 nM and 506 nM.
In the case of `O=C1C[C@H](NC(=O)[C@@H]2COC[C@@H]3C/C=C\C[C@H](NC(=O)c4ccccc4Cl)C(=O)N32)C(O)O1` (stereo partly specified), the IC50 in experiment [1] was > 10000 nM; in experiment [3], 33 nM; in experiment [4] it was 448 nM.
On to `O=C1C[C@H](NC(=O)[C@@H]2COC[C@@H]3C/C=C\C[C@H](NC(=O)c4ccccc4C(F)(F)F)C(=O)N32)C(O)O1` (stereo partly specified), for which the values for the half-inhibitory concentration (IC50) in experiment [1], in experiment [3] and in experiment [4] were > 10000 nM, 50 nM and 670 nM, respectively.
Consider `CS(=O)(=O)N1C[C@@H]2CCCC[C@H](NC(=O)c3nccc4ccccc34)C(=O)N2[C@H](C(=O)N[C@H]2CC(=O)OC2O)C1` (stereo partly specified), for which the IC50 is > 10000 nM in experiment [1], 168 nM in experiment [2], 1 nM in experiment [3] and 917 nM in experiment [4].
On the same counts, the results for `O=C1C[C@H](NC(=O)[C@@H]2COC[C@@H]3C/C=C\C[C@H](NC(=O)c4cc5ccccc5s4)C(=O)N32)C(O)O1` (stereo partly specified) are > 10000 nM, 57 nM, 3 nM and 1600 nM.
Turning to `O=C1C[C@H](NC(=O)[C@@H]2CNC[C@@H]3CCCC[C@H](NC(=O)c4ccccc4)C(=O)N32)C(O)O1` (stereo partly specified), the concentration for half-maximal inhibition (IC50) in experiment [1] was > 10000 nM; in experiment [2], 245 nM; in experiment [3], 10 nM; in experiment [4], 384 nM.
The like results for `O=C1C[C@H](NC(=O)[C@@H]2CNC[C@@H]3CCCC[C@H](NC(=O)c4nccc5ccccc45)C(=O)N32)C(O)O1` (stereo partly specified) were, in that order, > 10000 nM, 156 nM, 1 nM and 595 nM.
The like results for `O=C1C[C@H](NC(=O)[C@@H]2CN(C(=O)OCc3ccccc3)C[C@@H]3C/C=C\C[C@H](NC(=O)c4ccccc4)C(=O)N32)C(O)O1` (stereo partly specified) were, in that order, 3260 nM, 125 nM, 1 nM and 13 nM.
On the same counts, the results for `O=C1C[C@H](NC(=O)[C@@H]2CN(C(=O)Nc3ccccc3)C[C@@H]3CCCC[C@H](NC(=O)c4ccccc4)C(=O)N32)C(O)O1` (stereo partly specified) are > 10000 nM, 1690 nM, 5 nM and 601 nM.
For `O=C1C[C@H](NC(=O)[C@@H]2COC[C@@H]3CCCC[C@H](NC(=O)c4cc5ccccc5s4)C(=O)N32)C(O)O1` (stereo partly specified), the IC50 in experiment [1] was > 10000 nM; in experiment [2], 178 nM; in experiment [3], 1 nM; in experiment [4], 429 nM.
On to `O=C1C[C@H](NC(=O)[C@@H]2COC[C@@H]3C/C=C\C[C@H](NC(=O)c4ccc(C(F)(F)F)cc4)C(=O)N32)C(O)O1` (stereo partly specified), for which the values for the IC50 in experiment [1], in experiment [3] and in experiment [4] were > 10000 nM, 135 nM and 6450 nM, respectively.
On to `CN1C[C@@H]2CCCC[C@H](NC(=O)c3ccccc3)C(=O)N2[C@H](C(=O)N[C@H]2CC(=O)OC2O)C1` (stereo partly specified), for which the IC50 in experiment [1] was > 10000 nM; in experiment [2], 1820 nM; in experiment [3], 5 nM; in experiment [4], 247 nM.
As for `O=C1C[C@H](NC(=O)[C@@H]2COC[C@@H]3C/C=C\C[C@H](NC(=O)c4ccccc4)C(=O)N32)C(O)O1` (stereo partly specified), the values for the IC50 in experiment [1], in experiment [3] and in experiment [4] were > 10000 nM, 130 nM and 7900 nM, respectively.
`O=C1C[C@H](NC(=O)[C@@H]2COC[C@@H]3C/C=C\C[C@H](NC(=O)c4cccc(Cl)c4)C(=O)N32)C(O)O1` (stereo partly specified): the IC50 is > 10000 nM in experiment [1], 118 nM in experiment [2], 7 nM in experiment [3] and 1550 nM in experiment [4].
For `CS(=O)(=O)N1C[C@@H]2CCCC[C@H](NC(=O)c3ccc4ccccc4c3)C(=O)N2[C@H](C(=O)N[C@H]2CC(=O)OC2O)C1` (stereo partly specified), the half-inhibitory concentration (IC50) in experiment [1] is > 10000 nM; in experiment [2], 46 nM; in experiment [3] it was 1 nM; in experiment [4], 283 nM.
On to `O=C1C[C@H](NC(=O)[C@@H]2CN(C(=O)OCc3ccccc3)C[C@@H]3C/C=C\C[C@H](NC(=O)c4ccc5ccccc5c4)C(=O)N32)C(O)O1` (stereo partly specified), for which the IC50 in experiment [1] is 4850 nM; in experiment [2] it was 106 nM; in experiment [3] it was 1 nM; in experiment [4], 5 nM.
Regarding `O=C1C[C@H](NC(=O)[C@@H]2CN(S(=O)(=O)c3ccccc3)C[C@@H]3CCCC[C@H](NC(=O)c4ccccc4)C(=O)N32)C(O)O1` (stereo partly specified), the IC50 in experiment [1] was > 10000 nM; in experiment [2] it was 159 nM; in experiment [3], 2 nM; in experiment [4], 106 nM.
The like results for `O=C1C[C@H](NC(=O)[C@@H]2COC[C@@H]3CCCC[C@H](NC(=O)c4nccc5ccccc45)C(=O)N32)C(O)O1` (stereo partly specified) were, in that order, > 10000 nM, 101 nM, 1 nM and 264 nM.
On the same counts, the results for `O=C1C[C@H](NC(=O)[C@@H]2COC[C@@H]3C/C=C\C[C@H](NC(=O)c4ccc5ccccc5c4)C(=O)N32)C(O)O1` (stereo partly specified) are > 10000 nM, 62 nM, 3 nM and 2590 nM.
The like results for `CC(=O)N1C[C@@H]2CCCC[C@H](NC(=O)c3ccccc3)C(=O)N2[C@H](C(=O)N[C@H]2CC(=O)OC2O)C1` (stereo partly specified) were, in that order, > 10000 nM, 1260 nM, 6 nM and 481 nM.
Regarding `O=C1C[C@H](NC(=O)[C@@H]2COC[C@@H]3C/C=C\C[C@H](NC(=O)c4ccc(Cl)cc4)C(=O)N32)C(O)O1` (stereo partly specified), the values for the IC50 in experiment [1], in experiment [3] and in experiment [4] were > 10000 nM, 74 nM and 3770 nM, respectively.
As to `O=C1C[C@H](NC(=O)[C@@H]2CN(C(=O)OCc3ccccc3)C[C@@H]3C/C=C\C[C@H](NC(=O)c4nccc5ccccc45)C(=O)N32)C(O)O1` (stereo partly specified), the 50% inhibitory concentration (IC50) in experiment [1] was > 10000 nM; in experiment [2] it was 154 nM; in experiment [3] it was 1 nM; in experiment [4], 4 nM.
`CS(=O)(=O)N1C[C@@H]2CCCC[C@H](NC(=O)c3ccccc3)C(=O)N2[C@H](C(=O)N[C@H]2CC(=O)OC2O)C1` (stereo partly specified): the IC50 in experiment [1] is > 10000 nM; in experiment [2] it was 174 nM; in experiment [3], 6 nM; in experiment [4] it was 384 nM.
The like results for `O=C1C[C@H](NC(=O)[C@@H]2COC[C@@H]3CCCC[C@H](NC(=O)c4ccc5ccccc5c4)C(=O)N32)C(O)O1` (stereo partly specified) were, in that order, > 10000 nM, 60 nM, 1 nM and 911 nM.
On the same counts, the results for `O=C1C[C@H](NC(=O)[C@@H]2CN(C(=O)c3ccccc3)C[C@@H]3CCCC[C@H](NC(=O)c4ccccc4)C(=O)N32)C(O)O1` (stereo partly specified) are 8070 nM, 1420 nM, 7 nM and 38 nM.
Turning to `O=C1C[C@H](NC(=O)[C@@H]2CN(S(=O)(=O)c3ccccc3)C[C@@H]3CCCC[C@H](NC(=O)c4ccc5ccccc5c4)C(=O)N32)C(O)O1` (stereo partly specified), the IC50 in experiment [1] was > 10000 nM; in experiment [2], 153 nM; in experiment [3] it was 1 nM; in experiment [4], 50 nM.
On the same counts, the results for `O=C1C[C@H](NC(=O)[C@@H]2COC[C@@H]3C/C=C\C[C@H](NC(=O)c4nccc5ccccc45)C(=O)N32)C(O)O1` (stereo partly specified) are > 10000 nM, 182 nM, 3 nM and 1590 nM.
On the same counts, the results for `O=C1C[C@H](NC(=O)[C@@H]2CN(S(=O)(=O)c3ccccc3)C[C@@H]3CCCC[C@H](NC(=O)c4nccc5ccccc45)C(=O)N32)C(O)O1` (stereo partly specified) are > 10000 nM, 87 nM, 1 nM and 160 nM.
